{
  "source": "paper PMC2195561",
  "about": "(The Journal of Experimental Medicine, 1999)",
  "key": {"TAP [1]": {"target": "T1, TAP (Homo sapiens, UniProt Q03518+Q03519)", "T1 sequence (Q03518 1-748)": "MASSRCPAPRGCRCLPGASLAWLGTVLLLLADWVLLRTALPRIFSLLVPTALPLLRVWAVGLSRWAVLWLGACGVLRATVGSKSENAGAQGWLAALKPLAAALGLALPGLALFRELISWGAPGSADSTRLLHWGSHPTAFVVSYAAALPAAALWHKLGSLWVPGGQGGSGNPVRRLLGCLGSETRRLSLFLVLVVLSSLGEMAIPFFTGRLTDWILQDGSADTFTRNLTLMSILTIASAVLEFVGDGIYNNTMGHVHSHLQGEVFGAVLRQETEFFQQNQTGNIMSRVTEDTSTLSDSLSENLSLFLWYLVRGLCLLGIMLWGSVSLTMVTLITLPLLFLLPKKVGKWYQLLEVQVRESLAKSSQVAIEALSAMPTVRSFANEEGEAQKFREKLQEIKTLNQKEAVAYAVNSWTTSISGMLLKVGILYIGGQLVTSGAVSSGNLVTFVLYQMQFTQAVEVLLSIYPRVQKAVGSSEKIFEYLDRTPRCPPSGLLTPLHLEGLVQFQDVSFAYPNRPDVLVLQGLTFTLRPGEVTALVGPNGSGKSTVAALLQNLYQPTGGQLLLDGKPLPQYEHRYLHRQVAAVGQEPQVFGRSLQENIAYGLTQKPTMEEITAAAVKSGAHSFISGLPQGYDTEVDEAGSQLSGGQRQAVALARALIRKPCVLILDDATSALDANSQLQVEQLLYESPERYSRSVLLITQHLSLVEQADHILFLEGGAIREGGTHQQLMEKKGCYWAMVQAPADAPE", "T1 sequence (Q03519 1-686)": "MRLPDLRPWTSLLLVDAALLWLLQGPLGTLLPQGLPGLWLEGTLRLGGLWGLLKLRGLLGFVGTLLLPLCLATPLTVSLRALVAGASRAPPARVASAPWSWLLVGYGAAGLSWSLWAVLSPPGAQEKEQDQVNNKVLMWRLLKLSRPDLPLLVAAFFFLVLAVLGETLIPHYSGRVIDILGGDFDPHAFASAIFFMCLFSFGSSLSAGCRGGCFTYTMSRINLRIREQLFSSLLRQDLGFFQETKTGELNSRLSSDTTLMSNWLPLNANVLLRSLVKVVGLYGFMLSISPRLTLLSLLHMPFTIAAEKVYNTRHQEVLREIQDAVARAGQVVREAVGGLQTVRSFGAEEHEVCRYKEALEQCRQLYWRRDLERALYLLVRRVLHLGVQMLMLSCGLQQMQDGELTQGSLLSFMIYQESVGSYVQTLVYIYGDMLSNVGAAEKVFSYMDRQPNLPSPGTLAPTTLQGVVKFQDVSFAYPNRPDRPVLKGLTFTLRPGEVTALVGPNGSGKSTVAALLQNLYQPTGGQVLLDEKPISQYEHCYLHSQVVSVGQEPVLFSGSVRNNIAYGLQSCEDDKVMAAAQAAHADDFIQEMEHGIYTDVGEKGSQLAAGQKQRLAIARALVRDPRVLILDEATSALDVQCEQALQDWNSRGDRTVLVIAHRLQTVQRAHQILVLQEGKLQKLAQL", "experiment": "Competition of TAP-mediated translocation of iodinated peptide 417", "assay_type": "biochemical", "method_in_brief": "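Iodinated index peptide (125I via chloramine-T) premixed with unlabelled competitor peptide, then added to streptolysin O–permeabilized human LCL721 cells for TAP-mediated transport into the ER. Translocated index peptide is given as a fraction of that recovered without competitor.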"}, "TAP [2]": {"system": "TAP", "experiment": "Direct TAP-mediated translocation of radiolabeled peptides, murine TAP", "assay_type": "biochemical", "details": "data not shown"}, "TAP [3]": {"target": "T1, TAP", "experiment": "Direct TAP-mediated translocation of radiolabeled peptides, human TAP", "assay_type": "biochemical", "details": "streptolysin O–permeabilized LCL721 cells; Con A–Sepharose recovery; Fig. 1 B", "method_in_brief": "(§1)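 Test peptides carrying an N-linked glycosylation sequon are radioiodinated (Na-125I, chloramine-T) and added to streptolysin O–permeabilized LCL721 cells. Peptide reaching the ER acquires an N-glycan and is recovered on Con A–Sepharose, given as a fraction of total input. Controls are samples run without ATP and TAP-deficient T2 cells.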"}, "Con A": {"system": "Con A", "experiment": "Con A–Sepharose recovery in the absence of ATP", "assay_type": "binding", "details": "no N-linked glycan, Fig. 1 B", "method_in_brief": "as §1"}},
  "note": "pIC50: −log10 of the molar value. No end group written: not given here.",
  "data": [
    {"substance": "FASGNYSAL [wt-S]", "values": [
      {"measurement": "pIC50", "setting": "TAP [1]", "value": 4.92}
    ]},
    {"substance": "TVNKTERAY [compound 417, reference compound]", "values": [
      {"measurement": "translocation by murine TAP", "setting": "TAP [2]", "value": "very efficiently translocated"},
      {"measurement": "translocation by human TAP", "setting": "TAP [3]", "value": "very efficiently translocated"}
    ]},
    {"substance": "TVNKTES [O-β-GlcNAc]AY [417-G]", "values": [
      {"measurement": "translocation by human TAP", "setting": "TAP [3]", "value": "also translocated by TAP"},
      {"measurement": "recovery by Con A–Sepharose in the absence of ATP", "setting": "Con A", "value": "not itself a ligand for Con A"}
    ]},
    {"substance": "TVNKTESAY [417-S]", "values": [
      {"measurement": "translocation by murine TAP", "setting": "TAP [2]", "value": "very efficiently translocated"},
      {"measurement": "translocation by human TAP", "setting": "TAP [3]", "value": "very efficiently translocated"}
    ]}
  ]
}
